Test results as given in PMC10269403 (Journal of medicinal chemistry, 2023).
Values joined by “and” are separate entries in the source; they are usually repeats but may differ in a detail not shown here. Equal values may be shown once. “Also recorded” adds a separate entry of the source. Read-outs that look alike come from different tables or passages of the source.

Legend:
[1] = cited from earlier work
primary mouse neurons [2] = test: Neuronal toxicity by MAP-2 staining in primary mouse neurons; type: cell-based; conditions: for estimated TC10: primary neurons, discussion; for TC50 (µM) Relative MAP-2 Area / TC50 (µM) Relative MAP-2 intensity: 48 hr, 0.1 to 10,000 nM, ±SD
primary mouse neurons [3] = test: Calcium imaging in primary mouse neuron cultures; type: cell-based; conditions: 1 µM
Method in brief: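 Primary mouse cortex/hippocampus cultures were seeded at 20,000 cells/cm2 on poly-D-lysine coverslips in Neurobasal Plus/B27 Plus/Glutamax (>95% neurons by day 4). At 14–18 days in vitro, neurons were loaded with Fluo-4 AM (2 µM) in aCSF (NaCl 137, KCl 5.0, CaCl2 2.3, MgCl2 1.3, glucose 20 mM). Average spikes were scored in acute and delayed phases plus a summation average, versus matched controls. Statistics: Brown-Forsythe/Welch ANOVA with Dunnett's T3.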

[4] = biological target: HIV reverse transcriptase (Human immunodeficiency virus type 1 group M subtype B, UniProt P03366); test: HIV RT inhibition, fluorescent EnzChek/PicoGreen assay; type: biochemical, HIV-1
[5] = system: HIV-1 IIIB (A17 variant) virus; test: microbe, parasite or virus in culture; type: cell-based; conditions: for EC50: Human immunodeficiency virus 1, IIIB, TZM-bl
HIV-1 IIIB virus = test: Inhibition of wild-type HIV-1; type: cell-based
HIV = conditions: cited from earlier work
HIV-RT = conditions: substituted pyridinones; cited from earlier work
[6] = Metabolic stability in human liver microsomes; type: in vitro ADME
[7] = Metabolic stability in mouse liver microsomes; type: in vitro ADME
[8] = Single-dose pharmacokinetics in mice; conditions: mouse
Balb/C mice = test: In vivo subacute toxicity study; conditions: 30 days
Caco-2 cells = test: Efflux in Caco-2 cells; type: in vitro ADME
Balb/C male mice = test: In vivo acute toxicity study; conditions: 2000 mg/kg single oral dose, 14 days
Solubility = type: physicochemical
Protein binding = type: in vitro ADME
Y181C HIV mutant = test: Inhibition of NNRTI-resistant Y181C mutant in TZM-bl cells; type: cell-based, HIV-1; conditions: 0.05–500 nM
K103N HIV mutant = test: Inhibition of NNRTI-resistant K103N mutant in TZM-bl cells; type: cell-based, HIV-1; conditions: 0.05–500 nM
L100I/K103N HIV mutant = test: Inhibition of NNRTI-resistant L100I/K103N mutant in TZM-bl cells; type: cell-based, HIV-1; conditions: 0.05–500 nM
[9] = Cytotoxicity in TZM-bl cells; type: cell-based; conditions: human
hERG = hERG (Homo sapiens, UniProt Q12809); conditions: cited from earlier work
hERG, sequence (Q12809 whole entry): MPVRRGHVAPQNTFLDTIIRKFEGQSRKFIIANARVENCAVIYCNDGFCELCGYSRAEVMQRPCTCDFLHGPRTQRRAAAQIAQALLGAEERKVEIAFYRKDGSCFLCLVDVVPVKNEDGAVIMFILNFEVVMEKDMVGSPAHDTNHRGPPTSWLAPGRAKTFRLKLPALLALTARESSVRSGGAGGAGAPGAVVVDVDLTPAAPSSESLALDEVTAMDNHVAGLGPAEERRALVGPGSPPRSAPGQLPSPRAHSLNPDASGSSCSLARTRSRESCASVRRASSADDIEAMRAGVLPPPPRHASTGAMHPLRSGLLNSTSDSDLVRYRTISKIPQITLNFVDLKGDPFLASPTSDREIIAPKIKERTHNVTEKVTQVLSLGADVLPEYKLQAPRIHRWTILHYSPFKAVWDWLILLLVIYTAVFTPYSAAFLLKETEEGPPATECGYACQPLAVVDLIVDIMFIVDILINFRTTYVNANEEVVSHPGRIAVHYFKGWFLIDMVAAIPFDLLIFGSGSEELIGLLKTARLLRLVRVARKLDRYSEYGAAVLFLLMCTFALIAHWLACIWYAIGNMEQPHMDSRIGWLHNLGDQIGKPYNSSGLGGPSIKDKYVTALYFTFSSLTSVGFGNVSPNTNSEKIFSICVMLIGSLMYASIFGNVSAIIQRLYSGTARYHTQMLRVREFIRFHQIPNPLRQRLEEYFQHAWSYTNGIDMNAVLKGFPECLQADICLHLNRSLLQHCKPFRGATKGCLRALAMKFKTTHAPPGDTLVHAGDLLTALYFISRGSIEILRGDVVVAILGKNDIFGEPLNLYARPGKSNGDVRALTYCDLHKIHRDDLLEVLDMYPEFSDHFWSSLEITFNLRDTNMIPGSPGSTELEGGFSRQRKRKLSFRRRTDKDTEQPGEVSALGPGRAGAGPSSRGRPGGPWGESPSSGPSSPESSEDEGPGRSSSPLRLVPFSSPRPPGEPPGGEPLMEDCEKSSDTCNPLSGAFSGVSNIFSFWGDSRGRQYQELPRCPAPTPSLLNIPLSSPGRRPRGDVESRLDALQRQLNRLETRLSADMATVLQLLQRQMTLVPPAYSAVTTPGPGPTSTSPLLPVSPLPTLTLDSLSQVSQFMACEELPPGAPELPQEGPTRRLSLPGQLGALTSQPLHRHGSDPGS

TZM-bl cells = test: Cytotoxicity in TZM-bl cells; type: cell-based
[10] = Human immunodeficiency virus 1, IIIB, TZM-bl, read-out: WT EC50 (nM)

## O=C1Nc2ccc(Cl)cc2[C@@](C#CC2CC2)(C(F)(F)F)O1 [EFV, efavirenz]
[1]; human, in vivo
  plasma levels: 3170 to 12670 nM
Primary mouse neurons [2]
  estimated TC10: 0.07 µM
Primary mouse neurons [3]
  calcium accumulation, delayed phase (in words): pronounced increase
  calcium spiking frequency, acute phase (in words): acute suppression

## N#Cc1ccc(Nc2nc(N)n(S(=O)(=O)c3cccc4cc(C#N)ccc34)n2)cc1 [compound 11726152, 5-[[5-amino-3-(4-cyanoanilino)-1,2,4-triazol-1-yl]sulfonyl]naphthalene-2-carbonitrile]
Primary mouse neurons [2]
  TC50 (µM) Relative MAP-2 Area: 1.2 ± 0.6 µM
  TC50 (µM) Relative MAP-2 intensity: 1.0 ± 0.5 µM
Primary mouse neurons [2]; TC10/(100*EC50), relative MAP-2 area
  Safety Index: 1.6
[4]
  EC50: 0.7 ± 0.22 µM
[5]; read-out: A17 EC50 (nM)
  EC50: 49 ± 7.8 nM
HIV-1 IIIB virus; [10]
  EC50: 0.35 ± 0.05 nM

## CO[P@](=O)(c1cc(C)cc(/C=C/C#N)c1)c1c(C(N)=O)[nH]c2ccc(Cl)cc12 [IDX899]
HIV; aryl-phospho-indole
  EC50: 0.001 µM

## Cn1c(Cn2ccc(C(F)(F)F)c(Oc3cc(Cl)cc(C#N)c3)c2=O)n[nH]c1=O [Doravirine, doravirine]
HIV-RT
  IC50: 0.011 µM

## N#Cc1ccc(Nc2nc(N)n(S(=O)(=O)c3c(Cl)nc4sccn34)n2)cc1 [compound 11926331, 4-[[5-amino-1-(6-chloroimidazo[2,1-b]thiazol-5-yl)sulfonyl-1,2,4-triazol-3-yl]amino]-benzonitrile]
[4]; Table S1
  RT activity (in words): excellent
HIV-1 IIIB virus; Table S1
  whole cell virus activity (in words): excellent

## N#C/C=C/c1ccc2c(S(=O)(=O)n3nc(Nc4ccc(C#N)c(Cl)c4)nc3N)cccc2c1 [compound 12126065, 4-[[5-amino-1-[[6-[(E)-2-cyanovinyl]-1-naphthyl]sulfonyl]-1,2,4-triazol-3-yl]amino]-2-chloro-benzonitrile]
Primary mouse neurons [2]
  TC50 (µM) Relative MAP-2 Area: 100 ± 410 µM
  TC50 (µM) Relative MAP-2 intensity: >10 µM
Primary mouse neurons [2]; concentration of 10% loss of MAP-2
  Estimated TC10 (µM) Relative MAP-2 Intensity: >10 µM
Primary mouse neurons [2]; mouse neurons, as stated in abstract
  50% toxicity concentration (TC50): > 100 µM
Primary mouse neurons [2]; up to 10 µM
  neurotoxicity in mouse neurons (in words): minimal neurotoxicity
[4]
  EC50: 0.23 ± 0.07 µM
[6]
  metabolic stability (in words): good
[7]
  metabolic stability (in words): good
[5]; read-out: A17 EC50 (nM)
  EC50: 3.4 ± 1.1 nM
[5]; read-out: EC50 against K103N/Y181C double mutant
  EC50: 1.33 ± 0.16 nM
[8]; male, Balb/C, plasma, po, 250 mg/kg
  half-life: 7.7 ± 1.57 h
[8]; in vivo
  in vivo brain penetration (in words): good
Balb/C mice; 250 mg/kg group only
  aspartate aminotransferase activity versus control (in words): reduced aspartate aminotransferase activity
Balb/C mice; 25 and 250 mg/kg daily
  subacute toxicity (in words): no in vivo acute or subacute toxicity
HIV-1 IIIB virus; Human immunodeficiency virus 1, IIIB, TZM, read-out: EC50 against wild-type HIV-1 in TZM cells
  EC50: 0.24 nM
HIV-1 IIIB virus; Human immunodeficiency virus 1, IIIB, TZM-bl, read-out: EC50 (TZM, WT)
  EC50: 0.263 nM
HIV-1 IIIB virus; [10]
  EC50: 0.47 ± 0.05 nM
HIV-1 IIIB virus; Human immunodeficiency virus 1, IIIB, TZM-bl, read-out: estimated EC90
  EC90: 0.019 µM
Caco-2 cells
  efflux in Caco-2 cells (in words): no indication of efflux
Balb/C male mice
  acute toxicity (in words): no in vivo acute or subacute toxicity; also recorded: No visible signs of intoxication
Solubility
  solubility (in words): poor
Protein binding
  protein binding (in words): high
Y181C HIV mutant
  activity against Y181C mutant (in words): retained activity
K103N HIV mutant
  activity against K103N mutant (in words): retained activity
L100I/K103N HIV mutant
  activity against L100I/K103N mutant (in words): not drastically mitigated; also recorded: retained activity

## N#Cc1ccc2c(S(=O)(=O)n3nc(Nc4ccc(C#N)c(C#N)c4)nc3N)cccc2c1 [compound 12126055, 4-[[5-amino-1-[(6-cyano-1-naphthyl)sulfonyl]-1,2,4-triazol-3-yl]amino]phthalonitrile]
Primary mouse neurons [2]
  TC50 (µM) Relative MAP-2 Area: 48 ± 86 µM
  TC50 (µM) Relative MAP-2 intensity: 50 ± 140 µM
[4]
  EC50: 0.35 ± 0.13 µM
[9]
  CC50 at 48 h: 28 ± 66 µM
[5]; read-out: A17 EC50 (nM)
  EC50: 49 ± 9.5 nM
HIV-1 IIIB virus; [10]
  EC50: 0.21 ± 0.01 nM

## Cc1cc(/C=C/C#N)cc(C)c1Nc1ccnc(Nc2ccc(C#N)cc2)n1 [RPV, rilpivirine]
[1]
  recorded CSF concentrations: up to 2.9 ng/ml and ≤ 7.9 nM
Primary mouse neurons [2]
  estimated TC10: 0.6 to 0.93 µM
Primary mouse neurons [3]
  calcium spiking frequency, acute phase (in words): acute suppression
hERG
  concentration shown to inhibit hERG in vitro: 300 nM
[4]
  EC50: 0.16 ± 0.06 µM
[5]; read-out: A17 EC50 (nM)
  EC50: 2.5 ± 1.9 nM
HIV-1 IIIB virus; [10]
  EC50: 0.35 ± 0.03 nM
HIV
  proposed plasma target concentration (protein binding-adjusted EC90): 0.0121 µg/mL
HIV; read-out: proposed plasma target concentration (protein binding-adjusted EC90)
  EC90: 0.033 µM

## Nc1nc(Nc2ccc(Cl)cc2)nn1S(=O)(=O)c1ccc2ccccc2c1 [compound 11626007, N^3-(4-chlorophenyl)-1-(2-naphthylsulfonyl)-1,2,4-triazole-3,5-diamine]
Primary mouse neurons [2]
  TC50 (µM) Relative MAP-2 Area: 34 ± 46 µM
  TC50 (µM) Relative MAP-2 intensity: 23 ± 18 µM
[4]
  EC50: 0.28 ± 0.1 µM
TZM-bl cells
  toxicity in MTS assay (in words): No observable toxicity
[5]; TZM-bl cells, early screening
  inhibition of A17 mutant (in words): No appreciable inhibition

## N#Cc1ccc2c(S(=O)(=O)n3nc(Nc4ccc(C#N)c(Cl)c4)nc3N)cccc2c1 [compound 11826116, 5-[[5-amino-3-(3-chloro-4-cyano-anilino)-1,2,4-triazol-1-yl]sulfonyl]naphthalene-2-carbonitrile]
[5]; read-out: A17 EC50 (nM)
  EC50: 25 ± 6.6 nM
HIV-1 IIIB virus; [10]
  EC50: 0.34 ± 0.04 nM
